Laboratory results reported in ChEMBL document CHEMBL1145048, “Functionalized glycomers as growth inhibitors and inducers of apoptosis in human glioblastoma cells” (J Med Chem, 2003).

What was measured:
[1] = Apoptosis index was determined against human glioblastoma LN18 cells at concentration of 25 uM after total exposure time of 24 hours; type: functional, cell-based
Procedure, shortened: (§1)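 Cells seeded to half confluence in DMEM-10% FCS for 24 h, then held 24 h without FCS before glycomer addition in serum-free medium. At the end of the incubation, histone-associated DNA fragments (mono- and oligonucleosomes) in still-adherent cells were measured by photometric ELISA (absorbance 405 nm). Apoptosis index = absorbance of treated / untreated wells, untreated set at 1.00. Done in triplicate.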

[2] = Glycomer activity determined as growth inhibition of human glioblastoma LN18 cells; type: functional, cell-based
Procedure, shortened: (§2)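 Cells grown 24 h with FCS, then 24 h without FCS, then exposed to glycomers at increasing concentrations in serum-free medium for 24 h. MTT at 0.2 mg/mL was added for the last 2 h, formazan was dissolved in 0.1 N HCl/2-propanol and read at 540 nm. Growth inhibition = treated/control MTT reduction. IC50 is the concentration giving 50% inhibition from dose–response curves. Triplicate, mean ± SD.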

[3] = Apoptosis index was determined against human glioblastoma LNZ308 cells at concentration of 25 uM after total exposure time of 24 hours; type: functional, cell-based; procedure, shortened: as §1
[4] = Glycomer activity determined as growth inhibition of human glioblastoma LNZ308 cells; type: functional, cell-based; procedure, shortened: as §2
[5] = Apoptosis index was determined against human glioblastoma LN18 cells at concentration of 11 uM after total exposure time of 15 hours; type: functional, cell-based; procedure, shortened: as §1
[6] = Efficacy index was evaluated as ratio of apoptosis index to MTT reduction for human glioblastoma LN18 cells at 0 uM concentration; type: functional, cell-based
Procedure, shortened: (§3)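 Cells grown 24 h with FCS, then deprived of FCS for 10 h, then exposed to glycomers for 12 h. In adherent cells, MTT reduction (540 nm), [3H]-thymidine incorporation (cpm) and nucleosome-fragment apoptosis index (treated vs control) were measured. Efficacy index = ratio of thymidine incorporation or apoptosis index to MTT reduction.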

[7] = Efficacy index was evaluated as ratio of apoptosis index to MTT reduction for human glioblastoma LN18 cells at 11.3 uM concentration; type: functional, cell-based; procedure, shortened: as §3
[8] = Efficacy index was evaluated as ratio of apoptosis index to MTT reduction for human glioblastoma LN18 cells at 22.5 uM concentration; type: functional, cell-based; procedure, shortened: as §3
[9] = Efficacy index was evaluated as ratio of apoptosis index to MTT reduction for human glioblastoma LN18 cells at 4.5 uM concentration; type: functional, cell-based; procedure, shortened: as §3
[10] = Efficacy index was evaluated as ratio of inhibition of DNA synthesis (3HT incorporation) to inhibition of growth(MTT) for human glioblastoma LN18 cells at 0 uM concentration; type: functional, cell-based; procedure, shortened: as §3
[11] = Efficacy index was evaluated as ratio of inhibition of DNA synthesis (3HT incorporation) to inhibition of growth(MTT) for human glioblastoma LN18 cells at 11.3 uM concentration; type: functional, cell-based; procedure, shortened: as §3
[12] = Efficacy index was evaluated as ratio of inhibition of DNA synthesis (3HT incorporation) to inhibition of growth(MTT) for human glioblastoma LN18 cells at 22.5 uM concentration; type: functional, cell-based; procedure, shortened: as §3
[13] = Efficacy index was evaluated as ratio of inhibition of DNA synthesis (3HT incorporation) to inhibition of growth(MTT) for human glioblastoma LN18 cells at 4.5 uM concentration; type: functional, cell-based; procedure, shortened: as §3
[14] = Efficacy index was evaluated as ratio of apoptosis index to MTT reduction for human glioblastoma LNZ308 cells at 0 uM concentration; type: functional, cell-based; procedure, shortened: as §3
[15] = Efficacy index was evaluated as ratio of apoptosis index to MTT reduction for human glioblastoma LNZ308 cells at 11.3 uM concentration; type: functional, cell-based; procedure, shortened: as §3
[16] = Efficacy index was evaluated as ratio of apoptosis index to MTT reduction for human glioblastoma LNZ308 cells at 22.5 uM concentration; type: functional, cell-based; procedure, shortened: as §3
[17] = Efficacy index was evaluated as ratio of apoptosis index to MTT reduction for human glioblastoma LNZ308 cells at 4.5 uM concentration; type: functional, cell-based; procedure, shortened: as §3
[18] = Apoptosis index was determined against human glioblastoma LNZ308 cells at concentration of 11 uM after total exposure time of 15 hours; type: functional, cell-based; procedure, shortened: as §1
[19] = Efficacy index was evaluated as ratio of inhibition of DNA synthesis (3HT incorporation) to inhibition of growth(MTT) for human glioblastoma LNZ308 cells at 0 uM concentration; type: functional, cell-based; procedure, shortened: as §3
[20] = Efficacy index was evaluated as ratio of inhibition of DNA synthesis (3HT incorporation) to inhibition of growth(MTT) for human glioblastoma LNZ308 cells at 11.3 uM concentration; type: functional, cell-based; procedure, shortened: as §3
[21] = Efficacy index was evaluated as ratio of inhibition of DNA synthesis (3HT incorporation) to inhibition of growth(MTT) for human glioblastoma LNZ308 cells at 22.5 uM concentration; type: functional, cell-based; procedure, shortened: as §3
[22] = Apoptosis index was determined against human glioblastoma LN18 cells at 25 uM after total exposure time of 24 hours; type: functional; procedure, shortened: as §1
[23] = Apoptosis index was determined against human glioblastoma LNZ308 cells at 25 uM after total exposure time of 24 hours; type: functional; procedure, shortened: as §1

Row | Structure (SMILES) | IC50 ([2]; Homo sapiens, LN-18) [µM] | IC50 ([4]; Homo sapiens, LNZ308) [µM] | further results
1 | C=CCO[C@H]1[C@H](O)[C@H](COCc2ccccc2)O[C@@H](Oc2ccc(I)cc2)[C@H]1OC(=O)CCC | 7.5 | 11.5 | Apoptosis index [1]: 1.6; Apoptosis index [3]: 2.27
2 | C=CCO[C@H]1[C@@H](O)[C@H](COCc2ccccc2)O[C@@H](Oc2ccc(I)cc2)[C@H]1OC(=O)CCC | 20 | 37 | 
3 | CCCO[C@H]1[C@H](O)[C@H](COCc2ccccc2)O[C@@H](Oc2ccc(OC)cc2)[C@H]1OC(C)=O | > 50 | > 50 | 
4 | C=CCO[C@H]1[C@H](O)[C@H](COCc2ccccc2)O[C@@H](Oc2ccc(I)cc2)[C@H]1OC(=O)CC | 11.5 | 17.5 | Apoptosis index [5]: 3.67; Efficacy index [6]: 0.93; Efficacy index [7]: 4.85; Efficacy index [8]: 8.3; Efficacy index [9]: 1.92; Efficacy index [10]: 16.2; Efficacy index [11]: 0.09; Efficacy index [12]: 0.58; Efficacy index [13]: 6.23; Efficacy index [14]: 0.95; Efficacy index [15]: 0.7; Efficacy index [16]: 2.32; Efficacy index [17]: 0.62; Apoptosis index [18]: 0.91; Efficacy index [19]: 9.79; Efficacy index [20]: 2.04; Efficacy index [21]: 0.34
5 | CCCC(=O)O[C@@H]1[C@H](Oc2ccc(I)cc2)O[C@@H](COS(=O)(=O)c2cccc(C(F)(F)F)c2)[C@@H](O)[C@@H]1OC | 26 | 22 | 
6 | C=CCO[C@H]1[C@H](O)[C@H](COS(=O)(=O)c2cccc(C(F)(F)F)c2)O[C@@H](Oc2ccc(I)cc2)[C@H]1OC(=O)C(C)C | 12.5 | 8.5 | Apoptosis index [22]: 1.1; Apoptosis index [23]: 1.09
7 | C=CCOC1C(O)C(CNS(=O)(=O)c2cccc(C(F)(F)F)c2)OC(Oc2ccc(I)cc2)C1O (stereo not drawn) | 16 | 27 | 
8 | C=CCO[C@H]1[C@H](O)[C@H](COCc2ccccc2)O[C@@H](Oc2ccc(OC)cc2)[C@H]1OC(C)=O | > 50 | > 50 | 
9 | C=CCOC1C(O)C(CNS(=O)(=O)c2cccc(C(F)(F)F)c2)OC(Oc2ccc(I)cc2)C1OC(=O)CCC (stereo in doubt; 17a) |  |  | IC50 ([2]; ln18): 25 µM; IC50 ([4]; lnz308): 26 µM
10 | CCCC(=O)O[C@@H]1[C@H](Oc2ccc(I)cc2)O[C@@H](COCc2ccccc2)[C@@H](O)[C@@H]1OCCO | > 50 | > 50 | 
11 | C=CCO[C@H]1[C@H](O)[C@H](COCc2ccccc2)O[C@@H](Oc2ccc(I)cc2)[C@H]1OC(=O)C(C)C | > 50 | > 50 | 
12 | C=CCO[C@@H]1[C@H](OC(=O)CC)[C@H](Oc2ccc(I)cc2)O[C@@H](COS(=O)(=O)c2cccc(C(F)(F)F)c2)[C@H]1OCc1ccc(OC)cc1 | > 50 | > 50 | 
13 | C=CCO[C@H]1[C@H](O)[C@H](COS(=O)(=O)c2cccc(C(F)(F)F)c2)O[C@H](Oc2ccc(I)cc2)[C@@H]1OC(=O)CCC | 25 | 42 | 
14 | CCCO[C@H]1[C@H](O)[C@H](COS(=O)(=O)c2cccc(C(F)(F)F)c2)O[C@@H](Oc2ccccc2)[C@H]1OC(=O)CCC | > 50 | > 50 | 
15 | C=CCO[C@H]1[C@H](O)[C@H](COS(=O)(=O)c2cccc(C(F)(F)F)c2)O[C@@H](Oc2ccc(I)cc2)[C@H]1OC(=O)CCC (stereo in doubt; 16a) | 40 | 29 | 
16 | C=CCO[C@H]1[C@@H](O)[C@H](COS(=O)(=O)c2cccc(C(F)(F)F)c2)O[C@@H](Oc2ccc(I)cc2)[C@H]1OC(=O)C(C)C | 18.5 | 18 | 
